# Measurements from different studies.
# Protocols differ between the studies behind these lines.
# Pah: Phenylalanine-4-hydroxylase (Pah, Rattus norvegicus, UniProt P04176)
# VHL: von Hippel-Lindau disease tumor suppressor (VHL, Homo sapiens, UniProt P40337)
SMILES,target,test,setting,Kd
CCCC[C@H](N)C(=O)O,Pah,"binding, fluorescence",pH 7.5,17000 µM
Cc1cnc(-c2ccc(-c3ccc(NC(=O)Nc4c(F)cc(F)cc4F)cc3F)c3c2C(=O)NC3)[nH]1,"Serine/threonine-protein kinase 3 (STK3, Homo sapiens, UniProt Q13188)","binding, competition with immobilised ligand",,0.0039 µM
CC(=O)N[C@H]1[C@H]([C@H](O)[C@H](O)CO)O[C@@](O[C@H]2[C@@H](O)[C@@H](CO)O[C@@H](O[C@H]3[C@H](O)[C@@H](NC(C)=O)C(O)O[C@@H]3CO)[C@@H]2O)(C(=O)O)C[C@@H]1O (stereo partly drawn),"SIGLEC5 (Homo sapiens, UniProt O15389, C36A)","binding, NMR",,7000 µM
Cc1ncsc1-c1ccc(CNC(=O)[C@@H]2C[C@@H](O)CN2C(=O)[C@@H](NC(=O)C2(F)CC2)C(C)(C)C)c(OCCOc2ccc(CN3CCN(c4cc(-c5ccccc5O)nnc4N)CC3)cc2)c1,VHL,"binding, SPR",,0.25 µM
CC(C)[C@H](N)c1nc2cc(-c3ccncc3F)sc2c(=O)[nH]1,"Cell division cycle 7-related protein kinase (CDC7, Homo sapiens, UniProt O00311)","binding, MST",,0.00032 µM
Nc1ncnc2c1ncn2[C@@H]1O[C@H](CSCC[C@H](N)C(=O)O)[C@@H](O)[C@H]1O,"mdh (Escherichia coli, UniProt P61889, del14-14/del9-10/V5N)","binding, ITC",,13.3 µM
Nc1ncnc2c1ncn2[C@@H]1O[C@H](COP(=O)(O)OS(=O)(=O)O)[C@@H](OP(=O)(O)O)[C@H]1O,"Sulfotransferase 2A1 (SULT2A1, Homo sapiens, UniProt Q06520)","binding, fluorescence",,0.25 µM
CCCN1CCN(c2ccc(-c3cncc(Cl)c3N3CCC4(CCNC4=O)CC3)cc2)CC1,"Serine/threonine-protein kinase MRCK beta (CDC42BPB, Homo sapiens, UniProt Q9Y5S2)",cell-free assay,lysate,4.03 µM
c1cncc(-c2cccc(Nc3nccc(NC4CCCCC4)n3)c2)c1,"Ribosomal protein S6 kinase alpha-1, N-terminal kinase domain (RPS6KA1, Homo sapiens, UniProt Q15418)","binding, competition with immobilised ligand",,4.4 µM
C=C(C)[C@@H]1CC[C@]2(C)CC[C@]3(C)[C@H](CC[C@@H]4[C@@]5(C)CC[C@H](O)C(C)(C)[C@@H]5CC[C@]43C)[C@@H]12,"GTPase KRas (KRAS, Homo sapiens, UniProt P01116)","binding, ITC",,0.33 µM
N[C@@H](Cc1ccccc1)C(=O)O,Pah,"binding, fluorescence",pH 7.5,54 µM
Cc1ncsc1-c1ccc(CNC(=O)[C@@H]2C[C@H](O)CN2C(=O)[C@@H](NC(=O)C2(F)CC2)C(C)(C)C)c(OCCc2ccc(CN3CCN(c4cc(-c5ccccc5O)nnc4N)CC3)cc2)c1,VHL,"binding, SPR",,> 10 µM
CC1(C)Cc2c(-c3ccccc3)c(-c3ccc(Cl)cc3)c(CC(=O)NCC(=O)O)n2C1,"Prostaglandin E synthase (PTGES, Homo sapiens, UniProt O14684)","binding, ITC",,2.1 µM
Cc1cc(Nc2cc3ncccc3c(N[C@@H]3C[C@H]4CC[C@@H](C3)N4CCC#N)n2)n[nH]1,"Serine/threonine-protein kinase DCLK1 (DCLK1, Homo sapiens, UniProt O15075)","binding, competition with immobilised ligand",,0.89 µM
Cc1cc2nc3c(=O)[nH]c(=O)nc-3n(C[C@H](O)[C@H](O)[C@H](O)COP(=O)(O)OP(=O)(O)OC[C@H]3O[C@@H](n4cnc5c(N)ncnc54)[C@H](O)[C@@H]3O)c2cc1C,"Nuclear receptor coactivator 3 (Homo sapiens, UniProt Q9Y6Q9)",binding,lysate,0.015 µM
